Assay results from different studies.
Compare with care: the assays were run in different laboratories.
Target: Cyclin-dependent kinase 7 (CDK7, Homo sapiens, UniProt P50613)

COc1cnc(Nc2cccc(S(N)(=O)=O)c2)nc1N1CCN(c2ccccc2)CC1  remaining binding (binding, competition with immobilised ligand; 1 µM): 84%
C[C@@H]1CN(c2ccc3ncc(-c4ccc5[nH]nc(C6CC6)c5c4)n3n2)C[C@H](C)O1  remaining binding (binding, competition with immobilised ligand; 0.5 µM): 23%
COc1ccc2c(c1)O[C@H](c1ccc(OC)c(OC)c1)C[C@@H]2NC(=O)C1(c2ccc3c(c2)OC(F)(F)O3)CC1  remaining binding (cell-free assay, competition with immobilised ligand; 1 µM): 85%
O=C(c1ccc(Nc2ncc(Cl)c(-c3cc4ccccc4s3)n2)cc1)N1CCC(N2CCCC2)CC1  remaining binding (binding, competition with immobilised ligand; 1 µM): 1.5%
O=C(O)[C@@H]1[C@@H](Cn2nnc3ccccc3c2=O)CC[C@H]1C(=O)c1ccc(OCCC2CCOCC2)cc1  remaining binding (cell-free assay, competition with immobilised ligand; 1 µM): 86%
Cc1cnn2ncc(-c3ccnc(N(C)C)n3)c2c1  remaining binding (binding; 1 µM): 61%
O=C(NCCCN1CCOCC1)c1ccc(Nc2ncc(Cl)c(-c3ccc(Cl)s3)n2)cc1  remaining binding (binding, competition with immobilised ligand; 1 µM): 2.5%
C[C@H]1CCN(c2nccc(-c3cnn4ncccc34)n2)C1  remaining binding (binding; 1 µM): 27%
Nc1ncc2c(n1)-c1c([nH]c3ccc(C#CC4CC4)cc13)CCCC2  remaining binding (binding, competition with immobilised ligand; 1 µM): 92%
COc1ccnn2ncc(-c3ccnc(N(C)C)n3)c12  remaining binding (binding; 1 µM): 85%
COc1cccc(CNC(=O)c2nc3scc(COCc4ccc(C(=O)O)cc4)c3c(=O)[nH]2)c1  remaining binding (cell-free assay, competition with immobilised ligand; 1 µM): 80.5%
FC(F)(F)Oc1cccc(-c2cnc3ccc(-c4ccncc4)nn23)c1  remaining binding (cell-free assay, competition with immobilised ligand; 5 µM): 0.85%
O=C(c1ccc(Nc2nccc(-c3cc4ccccc4s3)n2)cc1)N1CCC(N2CCCC2)CC1  remaining binding (binding, competition with immobilised ligand; 1 µM): 12%
C[C@@H](c1ccc(-n2cnc3c(N)ncnc32)cc1)N1CCc2nn(C)c(Cc3ccccc3)c2C1=O  remaining binding (binding, competition with immobilised ligand; 0.1 µM): 45%
O=S(=O)(NC1CCC(c2cc(F)ccc2F)(S(=O)(=O)c2ccc(Cl)cc2)CC1)C(F)(F)F (centres unmarked)  remaining binding (cell-free assay, competition with immobilised ligand; 1 µM): 100%
O=C(NCC1CCOCC1)c1n[nH]cc1NC(=O)c1c(F)cccc1F  remaining binding (binding, competition with immobilised ligand; 1 µM): 31%
CCC(=O)N[C@@H]1CC[C@H](C(=O)N(C)c2ccc(-c3nc4ccccc4o3)cc2)C1  remaining binding (cell-free assay, competition with immobilised ligand; 1 µM): 85%
c1cncc(-c2cccc(Nc3nccc(NC4CCCCC4)n3)c2)c1  remaining binding (binding, competition with immobilised ligand; 10 µM): 46%
CN(C)c1nccc(-c2cnn3ncccc23)n1  remaining binding (binding; 1 µM): 82%
O=C(O)c1cc(-c2ccc(C3CCNCC3)cc2)c2ccc(-c3ccc(C(F)(F)F)cc3)cc2c1  remaining binding (cell-free assay, competition with immobilised ligand; 1 µM): 82%
C=CC(=O)N1CCC(C(=O)NCC(=O)N2CCN(c3nc(-c4cnc(N)nc4C(F)F)nc(N4CCOCC4)n3)CC2)CC1  remaining binding (binding, competition with immobilised ligand; 1 µM): 94%
N[C@H]1CCN(c2nccc(-c3cnn4ncccc34)n2)C1  remaining binding (binding; 1 µM): 59%
O=C(NS(=O)(=O)c1ccc(NCC2CCOCC2)c([N+](=O)[O-])c1)c1ccc(N2CCN(Cc3ccc(C(F)(F)F)cc3-c3ccc(Cl)cc3)CC2)cc1Oc1cnc2[nH]ccc2c1  remaining binding (cell-free assay, competition with immobilised ligand; 1 µM): 96%
